Data on one compound can be found in ChEMBL document CHEMBL4364279, “Design, synthesis, in-silico and biological evaluation of novel chalcone-O-carbamate derivatives as multifunctional agents for the treatment of Alzheimer's disease” (Eur J Med Chem, 2019).

Data set [1] has as its target Acetylcholinesterase (AChE) (Electrophorus electricus, UniProt O42275). The experiment in a line: Inhibition of electric eel AChE at 25 uM using acetylthiocholine iodide as substrate incubated for 15 mins by Ellman's method relative to control. As to conditions: electric eel acetylcholinesterase (isolated enzyme), probe acetylthiocholine iodide. Background: DTNB colorimetry detects thiols as they appear.

Data set [2] concerns the target Cholinesterase (Equus caballus, UniProt P81908). The data set can be described thus: Inhibition of equine serum BuChE using S-butyrylthiocholine iodide as susbtrate preincubated for 6 mins followed by substrate addition measured up to 3 mins by Ellman's method.
Data set [3] has as its target Cholinesterase (Equus caballus) (UniProt P81908). The experiment in a line: Reversible inhibition of equine serum BuChE assessed as enzyme activity at 0.1 times IC50 using butyrylthiocholine iodide as substrate by Ellman's method relative to control. Also on record: scale not given: the % may be the effect or the level left. The gist of the method: (§1)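 Reversibility tested by recovery of equine serum BuChE activity after dilution of inhibitor, with activity monitored over time up to 240 min by the Ellman method (DTNB read at 412 nm). Activity expressed relative to untreated control. Three independent experiments.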

Data set [4] shares this target. The data set can be described thus: Reversible inhibition of equine serum BuChE assessed as enzyme activity at 0.1 times IC50 using butyrylthiocholine iodide as substrate measured at 120 mins by Ellman's method relative to control. On the set-up: scale not given: the % may be the effect or the level left. The gist of the method: as §1
Data set [5] shares this target. The experiment in a line: Reversible inhibition of equine serum BuChE assessed as enzyme activity at IC50 using butyrylthiocholine iodide as substrate by Ellman's method relative to control. Also on record: scale not given: the % may be the effect or the level left.
Data set [6] is described as follows: Antioxidant activity assessed as trolox equivalents of AAPH radical scavenging activity preincubated for 15 mins followed by AAPH addition and measured every minute for 90 mins by ORAC-FL assay. Format: functional.
In data set [7] the target is T1, Amine oxidase [flavin-containing] A (Homo sapiens, UniProt P21397).
T1 sequence (P21397 whole entry): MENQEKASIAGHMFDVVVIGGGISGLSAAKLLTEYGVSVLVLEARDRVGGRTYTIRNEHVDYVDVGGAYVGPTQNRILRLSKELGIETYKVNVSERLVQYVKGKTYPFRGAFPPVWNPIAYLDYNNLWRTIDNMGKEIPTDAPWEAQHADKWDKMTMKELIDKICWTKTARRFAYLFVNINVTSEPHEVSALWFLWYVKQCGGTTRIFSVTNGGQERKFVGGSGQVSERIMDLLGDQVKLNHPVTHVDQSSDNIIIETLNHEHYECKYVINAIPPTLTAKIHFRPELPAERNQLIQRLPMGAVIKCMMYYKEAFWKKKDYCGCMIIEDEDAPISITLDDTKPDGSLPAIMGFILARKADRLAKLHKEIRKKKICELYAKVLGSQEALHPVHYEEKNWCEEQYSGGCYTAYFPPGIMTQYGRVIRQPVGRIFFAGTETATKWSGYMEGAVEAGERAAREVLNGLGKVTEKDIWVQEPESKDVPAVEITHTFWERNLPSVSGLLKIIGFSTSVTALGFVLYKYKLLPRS
The data set can be described thus: Inhibition of recombinant human MAO-A expressed in baculovirus infected BTI insect cells at 12.5 uM using kynuramine as substrate measured after 30 mins by fluorescence based assay relative to control. As to conditions: 0.5 h.

Data set [8] is described as follows: Inhibition of Cu2+-induced amyloid beta (1 to 42 residues) (unknown origin) aggregation at 25 uM after 24 hrs by thioflavin-T based fluorescence assay relative to control. A digest of the protocol:
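Aβ1-42 (25 µM) and Cu2+ (25 µM) incubated at 37 °C for 24 h with or without compound (25 µM). ThT (5 µM in 50 mM glycine-NaOH, pH 8.5) then added; fluorescence read at ex 446/em 490 nm. Inhibition = (1−IFi/IFc)×100 after background subtraction. Three independent experiments.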

Data set [9] in a line: Disaggregation of Cu2+ induced preformed fibrils of amyloid beta (1 to 42) (unknown origin) at 25 uM preincubated with Cu2+ for 24 hrs followed by compound addition and measured after 24 hrs by thioflavin-T based fluorescence assay relative to control. The gist of the method: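 Aβ1-42 (25 µM) and Cu2+ (25 µM) preincubated at 37 °C for 24 h, then compound (25 µM) added and incubated a further 24 h at 37 °C. ThT (5 µM in 50 mM glycine-NaOH, pH 8.5) added; fluorescence at ex 446/em 490 nm, background subtracted, % vs no-compound control. Three independent experiments.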

The nature of data set [10]: Metal chelating activity of the compound assessed as formation of Al3+-compound complex by measuring red shift in maximum absorption at 37.5 uM after 30 mins by UV-vis absorption spectra analysis (reference value: 359 nanometer). The gist of the method: (§2)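 Metal binding examined by plate-reader absorbance scan using CuCl2, ZnCl2, AlCl3, FeSO4, CuCl and Fe(NO3)3 as metal sources.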

A short description of data set [11]: Metal chelating activity of the compound assessed as formation of Cu2+-compound complex by measuring red shift in maximum absorption at 37.5 uM after 30 mins by UV-vis absorption spectra analysis (reference value: 359 nanometer). The gist of the method:
as §2

Data set [12] in a line: Metal chelating activity of the compound assessed as formation of Fe2+-compound complex at 37.5 uM after 30 mins by UV-vis absorption spectra analysis. A digest of the protocol: as §2
Data set [13] can be described thus: Metal chelating activity of the compound assessed as formation of Zn2+-compound complex at 37.5 uM after 30 mins by UV-vis absorption spectra analysis. The gist of the method: as §2
Data set [14] can be described thus: Metal chelating activity assessed as mole fraction of compound required to show 1:1 stoichiometry for compound-Cu2+ complex at 37.5 uM after 30 mins by UV spectrometry method. A digest of the protocol:
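Molar-ratio method: a methanol solution of compound (final 37.5 µM) titrated with ascending amounts of CuCl2, with absorbance followed at 426 nm by plate reader.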

Data set [15] can be described thus: Disaggregation of Cu2+-induced preformed fibrils of amyloid beta (1 to 42 residues) (unknown origin) at 25 uM measured after 24 hrs by TEM analysis. A digest of the protocol: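 Aβ1-42 (25 µM) with Cu2+ (25 µM) at 37 °C for 24 h, then compound (25 µM) added for another 24 h. 10 µL aliquots put on carbon-coated copper/rhodium grids for 2 min at room temperature, washed twice with water, stained with 1% w/v uranyl acetate, dried 15 min, then imaged by field-emission TEM.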

Data set [16] deals with PC-12. The experiment in a line: Neuroprotective activity against H2O2-induced cell death in rat PC12 cells assessed as cell viability at 10 uM pretreated for 2 hrs followed by H2O2 addition measured after 30 mins by MTT assay (reference value: 49.6%). The conditions noted are these: read-out: Activity. Format: functional. In general terms: Tetrazolium assays rely on reduction of a dye to a coloured formazan, in cell work by metabolically active cells.

In data set [17] the test system is PC-12. The data set can be described thus: Neuroprotective activity against H2O2-induced cell death in rat PC12 cells assessed as cell viability at 1 uM pretreated for 2 hrs followed by H2O2 addition measured after 30 mins by MTT assay (reference value: 49.6%). Format: functional. The conditions noted are these: read-out: Activity.
Data set [18] is described as follows: Toxicity in Kunming mouse assessed as abnormal behavior at 20 to 500 mg/kg measured up to 14 days. The data set is classed as organism-based. As to conditions: in vivo, 336 h.
Data set [19] has as its system Mus musculus. The experiment in a line: Reversal of scopolamine-induced memory cognitive memory impairment in Kunming mouse assessed as change in spontaneous alteration behavior at 7.8 mg/kg, ig pretreated for 30 mins followed by scopolamine challenge and after 30 mins by Y-maze test (reference value: 45.6%). The data set is classed as functional.
In data set [20] the test system is Mus musculus. The experiment in a line: Reversal of scopolamine-induced memory cognitive memory impairment in Kunming mouse assessed as increase in spontaneous alteration behavior at 2.6 mg/kg, ig pretreated for 30 mins followed by scopolamine challenge and after 30 mins by Y-maze test. The data set is classed as functional, organism-based.

Each structure is given as a SMILES string. Active and inactive are the calls of the source. The calls are words filed in the database; no cut-off is given here.

Cholinesterase (Equus caballus), sequence (P81908 whole entry): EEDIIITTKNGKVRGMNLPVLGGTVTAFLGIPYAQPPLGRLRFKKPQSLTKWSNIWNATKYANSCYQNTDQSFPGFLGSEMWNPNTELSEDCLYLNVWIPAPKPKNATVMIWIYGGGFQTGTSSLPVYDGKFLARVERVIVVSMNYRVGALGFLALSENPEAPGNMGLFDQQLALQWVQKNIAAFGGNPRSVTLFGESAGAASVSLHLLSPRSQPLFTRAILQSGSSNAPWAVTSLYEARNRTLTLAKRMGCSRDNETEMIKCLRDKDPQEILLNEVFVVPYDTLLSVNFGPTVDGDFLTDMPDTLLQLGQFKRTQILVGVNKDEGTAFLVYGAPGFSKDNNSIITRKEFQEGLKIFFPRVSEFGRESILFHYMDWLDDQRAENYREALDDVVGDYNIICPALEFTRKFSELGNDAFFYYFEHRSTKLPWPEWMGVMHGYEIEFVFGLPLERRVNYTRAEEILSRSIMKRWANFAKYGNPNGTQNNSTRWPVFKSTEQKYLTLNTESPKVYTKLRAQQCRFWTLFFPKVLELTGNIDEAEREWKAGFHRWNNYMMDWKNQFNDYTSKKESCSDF
Acetylcholinesterase (AChE), sequence (O42275 whole entry): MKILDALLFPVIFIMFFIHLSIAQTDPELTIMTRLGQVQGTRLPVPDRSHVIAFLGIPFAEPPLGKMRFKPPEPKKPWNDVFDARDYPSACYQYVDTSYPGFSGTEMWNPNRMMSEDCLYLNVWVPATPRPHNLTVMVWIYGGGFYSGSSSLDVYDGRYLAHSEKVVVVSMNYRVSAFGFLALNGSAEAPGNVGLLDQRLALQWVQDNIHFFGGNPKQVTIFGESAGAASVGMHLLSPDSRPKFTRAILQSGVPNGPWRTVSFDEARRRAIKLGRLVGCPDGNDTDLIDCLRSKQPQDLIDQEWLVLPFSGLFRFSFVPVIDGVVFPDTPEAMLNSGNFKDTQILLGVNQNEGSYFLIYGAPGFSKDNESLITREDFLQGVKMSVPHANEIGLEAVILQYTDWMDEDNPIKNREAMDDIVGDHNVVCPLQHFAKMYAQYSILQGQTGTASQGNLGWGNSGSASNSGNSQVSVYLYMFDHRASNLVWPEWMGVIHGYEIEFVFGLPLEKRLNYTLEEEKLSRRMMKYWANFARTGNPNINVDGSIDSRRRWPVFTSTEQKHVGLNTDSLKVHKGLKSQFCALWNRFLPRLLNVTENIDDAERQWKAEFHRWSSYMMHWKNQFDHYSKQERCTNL
Cholinesterase, sequence (P81908 whole entry): as the sequence (P81908 whole entry) above

As usually defined, the inhibition is how much of the control response was suppressed. As usually defined, the IC50 is the concentration that gives 50% inhibition. As for `CCN(C)C(=O)Oc1cccc(/C=C/C(=O)c2ccccc2O)c1`, in [1], the inhibition at 0.25 h, 25 µM was determined as 26.2%. In data set [2], this compound displayed an IC50 of 3.1 µM. Moreover, the Activity in [3] is 50.8%; in data set [4], less than 75.1%; in [5], 50.1%; in data set [6], 1.3 µMequiv/µM; in [9], 83.1%; in [10] it was 428 nm. Also, the Activity in data set [11] was 435 nm; in data set [14], 0.97 molar ratio; in data set [18] it was “Non-Toxic”; in [19], 65.1%. Also, the inhibition at 12.5 µM in data set [7] was 16.4%. This compound also had an inhibition in data set [8] of 78.3%. Besides, the result in data set [12] and in data set [13] was inactive. Moreover, the outcome in data set [15] and in data set [20] was Active. In addition, the viability at 10 µM in [16] was found to be 78.3%. Further, in data set [17], the viability at 1 µM was 62.9%.
